In the library only some 4.3% were active in any assay of this set; here they are far more common.
TAAR1 ag – agonists of human TAAR1; activation, % at 3 µM; AID 624467; 0.99% of 360,000 active; CHO RD-HGA16 TAAR1, Fluo-8 calcium fluorescence; vehicle wells 0%, saturating PEA agonist 100%;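 active means activation above the mean activation of all test compounds in the run plus 3 SD, cut at about 38% in these data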
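Test system: RD-HGA16 (CHO) cells co-expressing Gα16 and hTAAR1 / Benchmarks: DMSO vehicle as 0%, PEA at EC100 as 100% / Repeats: no replicates (n 1) / Measure: % activation from peak over basal fluorescence ratio, DMSO-to-PEA scaled / Timing: 17-24 h plating, Fluo-8 75 min 37 °C, 30 min RT / Technique: kinetic Fluo-8 calcium fluorescence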
CHO parental Ca – counter-screen: ATP calcium response change in parental CHO cells. parental CHO-K1, ATP-induced calcium, Fluo-8 fluorescence. inhibition, % at 5.6 µM. 0.63% of 330,000 active. AID 463079;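 active means inhibition above that plate's mean sample inhibition plus 3 SD, cut at about 26% in these data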
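Material: Parental CHO cells | Reagent: ATP | Compound dosing: Single nominal dose of 5.6 µM per compound | Detection: Intracellular calcium via Fluo-8 no-wash fluorescent dye | Read-out: % inhibition of ATP-induced calcium mobilization | Benchmarks: Low control ATP plus DMSO, high control DMSO only | Replicates: Singlicate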
OX1R antag-1 – blocks the human orexin 1 receptor. 0.43% of 330,000 active. AID 434989. CHO/OX1R cells, Fluo-8 calcium fluorescence, orexin A. inhibition, % at 5 µM;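 active means inhibition above its plate's threshold, mean inhibition of all tested compounds on the plate plus 3 SD, cut at about 37% in these data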
Target sequence (O43613 whole entry, looked up): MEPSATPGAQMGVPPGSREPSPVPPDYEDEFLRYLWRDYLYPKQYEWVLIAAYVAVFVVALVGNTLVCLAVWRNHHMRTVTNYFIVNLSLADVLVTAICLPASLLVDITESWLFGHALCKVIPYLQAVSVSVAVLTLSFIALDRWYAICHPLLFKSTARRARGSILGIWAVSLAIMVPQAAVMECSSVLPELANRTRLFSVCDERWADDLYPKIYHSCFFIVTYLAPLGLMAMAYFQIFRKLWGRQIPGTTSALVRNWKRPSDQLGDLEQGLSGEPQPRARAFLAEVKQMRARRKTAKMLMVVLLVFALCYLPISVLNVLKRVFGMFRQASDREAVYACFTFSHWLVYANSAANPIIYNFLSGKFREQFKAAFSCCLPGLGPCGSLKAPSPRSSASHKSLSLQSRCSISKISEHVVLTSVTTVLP
GalR3 antag – blocks the human galanin receptor 3; O60755; HEK293 GalR3-CNG cAMP membrane potential fluorescence; galR3 body fused to GalR1 C-terminus; inhibition, % at 3 µM; 0.44% of 360,000 active; AID 651719;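 active means inhibition above the screen-wide average plus 3 SD, cut at about 13% in these data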;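 further: forskolin and galanin both at EC90 stimulate the cells; cAMP rise reported by CNG channel membrane potential dye signal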
OX1R antag-2 – antagonists of human orexin 1 receptor (OX1R); O43613; OX1R-expressing cells, FRET antagonist read-out; inhibition, % at 6.6 µM; 1.8% of 330,000 active; AID 485270; in the data active means inhibition mostly above about 38%, no sharp cut-off; inactive means mostly below about 40%
TAAR1 antagonist – human TAAR1 antagonism; Q96RJ0; CHO RD-HGA16 TAAR1, Fluo-8 calcium fluorescence, antagonist; inhibition, % at 3 µM; 1.5% of 360,000 active;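 active means inhibition above a per-plate cutoff, the mean inhibition of test compounds on that plate plus 3 SD, cut at about 49% in these data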
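Assay system: CHO-derived RD-HGA16 cells stably expressing human TAAR1 plus Gα16. Timing: 140 s kinetic read after compound, 140 s after agonist. Technique: kinetic Fluo-8 calcium fluorescence measurement. Measure: % inhibition of agonist calcium response.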
Hits are given with their value; i = inactive; nt = no result given.

SMILES	TAAR1 ag	CHO parental Ca	OX1R antag-1	GalR3 antag	OX1R antag-2	TAAR1 antagonist
Cc1cc(=O)oc2cc(OCC(=O)N3CCOCC3)c(Cl)cc12	i	i	i	i	i	i
CCOC(=O)c1sc(NC(=O)c2ccc(C)o2)nc1C	i	i	i	i	54	i
COc1cccc(CN2CCC2(C)C(=O)Nc2cnc3ccccc3c2)c1F (stereo not drawn)	i	nt	nt	i	nt	53.0
COc1cccc2cc(C(=O)CS(=O)(=O)c3ccc(Cl)cc3)c(=O)oc12	i	i	i	i	42.7	i
CCN(CC(=O)NC1CCCC1)S(=O)(=O)c1ccc(Br)cc1	i	i	i	i	i	i
CCOc1cc(CNC2CCCC2)cc(Cl)c1OCc1ccc(F)cc1	40	i	i	i	i	i
Cc1c(C(=O)N2CCC(Cc3ccccc3)CC2)cccc1[N+](=O)[O-]	i	i	i	i	i	i
NS(=O)(=O)c1ccc(CCNC(=O)CSc2ccsc2[N+](=O)[O-])cc1	i	i	i	i	43.6	i
C/C(=N/NS(=O)(=O)c1ccc(C)cc1C)c1c[nH]c2ccccc12	i	nt	nt	i	nt	i
COc1ccc(NC(=O)C2CCCN2S(=O)(=O)c2cccc3cccnc23)cc1OC (stereo not drawn)	i	i	i	i	i	i
Cc1ccc(NCC(=O)Nc2cccc(S(=O)(=O)N(C)C)c2)cc1S(=O)(=O)N1CCCCCC1	i	i	i	i	i	i
CCOC(=O)[C@]12CCC=C1N(Cc1cccc3ccccc13)C(=O)[C@H](CC(=O)N1CCOCC1)C2	i	nt	nt	i	nt	i
Cc1csc(NC(=O)COCC(=O)O)c1-c1nc2ccccc2s1	i	i	i	i	53	i
O=C(CSc1cn[nH]n1)Nc1nc2ccccc2s1	i	i	i	i	i	i
CCC(C)CN1C(=O)CN(S(C)(=O)=O)CC1(C)C(=O)NC(C)C (stereo not drawn)	i	nt	nt	i	nt	i
Cc1cccc(C)c1NC(=O)NC1(C(=O)NCc2ccncc2)CCCCC1	i	i	i	i	i	i
COc1cccc(C(CC(=O)Nc2cccc3ccccc23)NC(=O)c2ccccc2)c1 (stereo not drawn)	i	i	i	i	35	i
CN(C1=C(NC(=O)c2ccccc2)C(=O)c2ccccc2C1=O)C1CCS(=O)(=O)C1 (stereo not drawn)	i	i	i	i	85	i
CCSc1nnc(NC(=O)NC(CC)(C(F)(F)F)C(F)(F)F)s1	i	79	66	i	i	i
COc1ccc2cc[nH]c2c1	i	i	i	i	i	i
Cc1c(Cl)ccc2sc(NC(=O)C3CC3)nc12	i	i	i	nt	44	i
CC[C@]12c3[nH]c4cc(-c5ccco5)ccc4c3CCN1C(=O)[C@@H](CC(=O)NCCC1=CCCCC1)C[C@@H]2C(=O)N1CCN(C(=O)c2ccco2)CC1	nt	i	i	nt	43	nt
Cc1[nH]n(-c2ccc([N+](=O)[O-])cc2)c(=O)c1C=NCCN1CCN(C(=O)C(C)C)CC1	i	27	i	i	i	i
COc1cccc(CNC(=O)[C@H](C)NC(=O)N2CC(=O)Nc3ccccc32)c1	i	nt	nt	i	nt	i
O=[N+]([O-])c1ccccc1CCc1ccccc1[N+](=O)[O-]	i	nt	nt	i	nt	50
SMILES	TAAR1 ag	CHO parental Ca	OX1R antag-1	GalR3 antag	OX1R antag-2	TAAR1 antagonist
COc1ccc(-c2cc(C(=O)OCC(=O)N3CCCC3)c3ccccc3n2)cc1	i	i	i	i	i	i
CN(Cc1ccc(OC(F)F)cc1)C(=O)c1cccc(S(=O)(=O)N2CCN(c3ccccc3)CC2)c1	i	nt	nt	i	nt	74.5
CCCCCOc1ccc(Cl)cc1CN1CCOCC1	i	i	i	i	i	i
CCOc1ccccc1N(CC(=O)NCCSc1ccccn1)S(=O)(=O)c1ccc(C)cc1	i	i	i	i	41.8	i
O=C(CCl)NC(Cc1ccccc1)C(=O)OCC(=O)c1ccc(-c2ccccc2)cc1 (stereo not drawn)	i	nt	nt	i	nt	60
Cc1c(C(=O)OCCOc2ccc(Br)cc2)sc(=S)n1C	i	i	i	i	i	i
O=C(Nc1nc(-c2ccc(S(=O)(=O)N3CCCC3)cc2)cs1)C1COc2ccccc2O1 (stereo not drawn)	i	i	i	i	i	57
CCCn1c(N)c(C(=O)CSc2nnc(N)s2)c(=O)[nH]c1=O	i	i	i	i	i	i
O=C(CS(=O)(=O)c1ccccc1)Nc1nc(-c2ccc(F)cc2)cs1	i	i	i	i	i	i
COc1ccc(CCN(Cc2cccs2)S(=O)(=O)c2ccc(-n3cnnn3)cc2)cc1OC	i	i	i	i	i	i
Cc1ccc(-c2nn3c(C)nnc3c3ccccc23)cc1S(=O)(=O)NCCO	i	i	i	i	i	i
CC(C)CN1C(=O)/C(=C(/C#N)C(=O)NC2CCCCC2)c2ccccc21	i	i	i	i	i	i
COC(=O)c1ccc(OCC(=O)c2ccccc2OC)cc1	i	i	i	i	45	i
Cc1ccc(C(=O)CSc2cnc3ccccc3n2)cc1C	i	i	i	i	66	i
CC(C)COC(=O)N(C)C[C@@H]1OCc2cnnn2CCCC(=O)N([C@H](C)CO)C[C@H]1C	i	nt	nt	i	nt	i
Cc1ccccc1OCC(=O)Nc1ccc(N2CCN(C)CC2)c(Cl)c1	39	i	i	i	i	i
COc1ccc(CNC(=O)C(c2cccs2)N(C(=O)c2csnn2)C2CC2)cc1 (stereo not drawn)	i	i	i	i	i	i
O=C(NCCCN1CCOCC1)c1ccc(/C=C2\Oc3ccccc3N(Cc3ccccc3F)C2=O)cc1	i	i	i	i	i	i
S=C(Nc1ccc(Cl)c(Cl)c1)NC1CCCCC1	nt	37.6	i	nt	59.4	nt
CC(=O)C1=C(C)NC(SCC(=O)c2ccc(F)cc2)=C(C#N)C1c1ccco1 (stereo not drawn)	i	i	i	i	i	51
Cc1cc(O)c(N)c(C)c1Cl	i	i	i	i	53.5	i
COc1cccc(-c2nnc(NC(=O)c3ccco3)s2)c1	i	i	i	i	53	i
Cc1cc([N+](=O)[O-])nn1CC(=O)N(C)C1CCCCC1	i	i	i	i	i	i
CCCCC(=O)Nc1ncc(S(=O)(=O)c2ccc([N+](=O)[O-])cc2)s1	55	i	i	i	i	i
C[C@H]1[C@@H]2C[C@@]3(O[C@H](c4ccc(C(F)(F)F)cc4)N=C3C[C@@H]1c1ccccc1)N(Cc1ccncc1)C2=O	i	nt	nt	i	nt	i
CCN(CC)C(=S)SSC(=S)N(CC)CC	47.3	i	i	nt	i	i
CCCCCn1c(=NC(=O)c2ccco2)c(C(=O)OCC)cc2c(=O)n3ccccc3nc21	i	i	i	i	51	i
O=C(CSc1ccc(-c2nc3ccccc3[nH]2)cn1)Nc1ccc(S(=O)(=O)N2CCCC2)cc1	i	i	i	i	i	51
COc1cc(/C=C2/S/C(=N/S(=O)(=O)Cc3ccccc3)NC2=O)c([N+](=O)[O-])cc1OC	i	i	i	i	41	i
O=C(CN1C(=O)NC(c2ccccc2)(c2ccccc2)C1=O)NC1CCCCC1	i	i	i	i	i	i

From PubChem BioAssay
